# Calls of active or inactive are those of the source. The rule behind the calls is not given here.
# What was measured:
# OVCAR-3 [1] = experiment: Cytotoxicity against human OVCAR3 cells after 6 days by MTT assay; assay type: functional, cell-based; conditions: OVCAR-3, 144 h
# UACC-62 [2] = experiment: Cytotoxicity against human UACC62 cells after 6 days by MTT assay; assay type: functional, cell-based; conditions: UACC-62, 144 h
# [3] = Cytotoxicity against human GC3/C1 cells after 6 days by MTT assay; assay type: functional, cell-based; conditions: GC3/C1, 144 h
# UACC-62 [4] = experiment: Ratio of compound IC50 to dacarbazine IC50 for human UACC62 cells; assay type: functional
# SK-MEL-2 [5] = experiment: Ratio of compound IC50 to dacarbazine IC50 for human SK-MEL-2 cells; assay type: functional
# UACC-62 [6] = experiment: Cytotoxicity against human UACC62 cells after 1 to 3 days by MTT assay; assay type: functional, cell-based
# [7] = Solubility of the compound in 0.1 M phosphate buffer at pH 7.4; assay type: physicochemical
# In short: (§1)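 Solubility measured in ethyl acetate and in 0.1 M phosphate buffer pH 7.4; reported in mg/mL.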
# OVCAR-3 [8] = experiment: Cytotoxicity against human OVCAR3 cells after 1 to 3 days by MTT assay; assay type: functional, cell-based
# [9] = Solubility of the compound in ethyl acetate; assay type: physicochemical; in short: as §1
# SK-MEL-2 [10] = experiment: Cytotoxicity against human SK-MEL-2 cells after 6 days by MTT assay; assay type: functional, cell-based; conditions: SK-MEL-2, 144 h
# SK-MEL-2 [11] = experiment: Cytotoxicity against human SK-MEL-2 cells after 1 to 3 days by MTT assay; assay type: functional, cell-based
# UACC-62 [12] = experiment: Induction of apoptosis in human UACC62 cells assessed as translocation of phosphatidylserine from inner layer to outer layer of cell membrane at > 1 uM after 6 days using annexin V staining by flow cytometry; assay type: functional, cell-based
# [13] = Cytotoxicity against african green monkey CV1 cells after 6 days by MTT assay; assay type: cell-based; conditions: Chlorocebus aethiops, CV-1, 144 h
# UO-31 = experiment: Cytotoxicity against human UO31 cells after 6 days by MTT assay; assay type: functional, cell-based
# A-431 = experiment: Cytotoxicity against human A431 cells after 6 days by MTT assay; assay type: functional, cell-based
# UACC-62 [14] = experiment: Induction of apoptosis in human UACC62 cells assessed as translocation of phosphatidylserine from inner layer to outer layer of cell membrane after 6 days using annexin V staining by flow cytometry; assay type: functional, cell-based
# In short: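 UACC-62 plated and dosed in 96-well format as for cytotoxicity, 6 days; adherent plus floating cells trypsinized, PBS-washed, 1×10^6 cells/mL in annexin-binding buffer; ~1×10^5 cells stained with Alexa Fluor 488 annexin V and PI 15 min dark, room temperature; early plus late apoptotic fractions summed by flow cytometry; mean ± SD, three experiments.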
# NCI-H226 = experiment: Cytotoxicity against human NCI-H226 cells after 6 days by MTT assay; assay type: functional, cell-based
# [15] = Cell cycle arrest in human GC3/C1 cells assessed as DNA accumulation at 0.01 to 1 uM after 6 days using propidium iodide staining by flow cytometry; assay type: functional, cell-based
# In short: (§2)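 Cells seeded in 75 cm² flasks (GC3/c1 0.3 million, UACC-62 0.14 million) in RPMI 1640/10% FBS, exposed 6 days; adherent cells only trypsinized, PBS-washed, 1 million fixed in 70% ethanol at 4 °C, RNase A 30 min 37 °C, propidium iodide 30 min dark at room temperature; DNA content by flow cytometry; mean ± SD, three independent experiments.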
# PC-3 = experiment: Cytotoxicity against human PC3 cells after 6 days by MTT assay; assay type: functional, cell-based
# UACC-62 [16] = experiment: Cell cycle arrest in human UACC62 cells assessed as DNA accumulation at 0.01 to 1 uM after 6 days using propidium iodide staining by flow cytometry; assay type: functional, cell-based; in short: as §2
SMILES,IC50 (OVCAR-3 [1]) [µM],IC50 (UACC-62 [2]) [µM],IC50 [3] [µM],other results
CC(=O)N[C@@H](CSC(=O)Nc1cc(Cl)cc(Cl)c1)C(=O)O,> 200,> 200,> 200,–
COc1ccccc1CNC(=O)SC[C@H](NC(C)=O)C(=O)O,> 200,> 200,> 200,–
CC(=O)N[C@@H](CSC(=O)Nc1ccccc1Cl)C(=O)O,> 200,> 200,> 200,–
CC(=O)N[C@@H](CSC(=O)Nc1ccccc1)C(=O)O,153,125,178,–
CC(=O)N[C@@H](CSC(=O)Nc1ccc(F)cc1)C(=O)O,> 200,0.036,114,Ratio IC50 (UACC-62 [4]): 328; Ratio IC50 (SK-MEL-2 [5]): 279; Activity (UACC-62 [6]): inactive; solubility [7]: 26 mg/mL; Activity (OVCAR-3 [8]): inactive; solubility [9]: 388 mg/mL; IC50 (SK-MEL-2 [10]): 0.43 µM; Activity (SK-MEL-2 [11]): inactive
CC(=O)N[C@@H](CSC(=O)Nc1cccc(Cl)c1)C(=O)O,> 200,> 200,> 200,–
CC(=O)N[C@@H](CSC(=O)Nc1ccc(I)cc1)C(=O)O,> 200,46.2,> 200,–
CN(C)/N=N/c1[nH]cnc1C(N)=O [DACARBAZINE],17.7,11.8,7.67,IC50 (SK-MEL-2 [10]): 120 µM
CC(=O)N[C@@H](CSC(=O)Nc1ccc(Br)cc1)C(=O)O,> 200,0.32,63.5,Ratio IC50 (UACC-62 [4]): 37; Ratio IC50 (SK-MEL-2 [5]): 1000; Activity (UACC-62 [6]): inactive; solubility [7]: 24 mg/mL; Activity (OVCAR-3 [8]): inactive; solubility [9]: 50 mg/mL; IC50 (SK-MEL-2 [10]): 0.12 µM; Activity (SK-MEL-2 [11]): inactive
CC(=O)N[C@@H](CSC(=O)NCc1ccc(Cl)cc1)C(=O)O,> 200,> 200,> 200,–
CC(=O)N[C@@H](CSC(=O)Nc1ccccc1F)C(=O)O,> 200,> 200,> 200,–
CC(=O)N[C@@H](CSC(=O)Nc1ccc([N+](=O)[O-])cc1Cl)C(=O)O,> 200,> 200,> 200,–
COc1ccc(OC)c(NC(=O)SC[C@H](NC(C)=O)C(=O)O)c1,> 200,> 200,> 200,–
CC(=O)N[C@@H](CSC(=O)Nc1ccc(C(F)(F)F)cc1[N+](=O)[O-])C(=O)O,> 200,> 200,> 200,–
COc1ccc(NC(=O)SC[C@H](NC(C)=O)C(=O)O)cc1,> 200,75.2,> 200,–
CSc1ccccc1NC(=O)SC[C@H](NC(C)=O)C(=O)O,> 200,> 200,> 200,–
CC(=O)N[C@@H](CSC(=O)Nc1cccc2ccccc12)C(=O)O,> 200,> 200,> 200,–
CC(=O)N[C@@H](CSC(=O)Nc1ccc(Cl)cc1)C(=O)O,> 200,0.024,8.13,Ratio IC50 (UACC-62 [4]): 490; Activity (UACC-62 [12]): inactive; IC50 [13]: 522 µM; Activity (UO-31): inactive; Ratio IC50 (SK-MEL-2 [5]): 16000; Activity (UACC-62 [6]): inactive; Activity (A-431): inactive; solubility [7]: 26 mg/mL; Activity (UACC-62 [14]): Dose-dependent effect; Activity (NCI-H226): inactive; Activity (OVCAR-3 [8]): inactive; Activity [15]: inactive; solubility [9]: 721 mg/mL; Activity (PC-3): inactive; Activity (UACC-62 [16]): inactive; IC50 (SK-MEL-2 [10]): 0.008 µM; Activity (SK-MEL-2 [11]): inactive
COc1ccccc1NC(=O)SC[C@H](NC(C)=O)C(=O)O,> 200,> 200,> 200,–

# Source: ChEMBL document CHEMBL1641583, “Design, synthesis, and biological evaluation of N-acetyl-S-(p-chlorophenylcarbamoyl)cysteine and its analogs as a novel class of anticancer agents” (Bioorg Med Chem, 2011)
